Assay results from ChEMBL document CHEMBL1759935, “Pharmacokinetic optimisation of novel indole-2-carboxamide cannabinoid CB1 antagonists” (Bioorg Med Chem Lett, 2011).

What was measured:
[1] = species on record: Rattus norvegicus; assay: Clearance in rat; assay type: ADME, organism-based; details: in vivo
[2] = Intrinsic clearance in human gut microsomes in presence of UGT; assay type: ADME, Microsome
Outline: (§1)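 UGT pathway: human gut or liver microsomes at 0.5 mg protein/mL with 2 mM UDPGA, alamethicin and 1 mM MgCl2, pH 7.1. Compound depletion measured by LC–MS/MS in duplicate time-course incubations; intrinsic clearance expressed per mg protein.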

[3] = Intrinsic clearance in human liver microsomes in presence of UGT; assay type: ADME, Microsome; outline: as §1
[4] = Intrinsic clearance in human gut microsomes in presence of NADPH; assay type: ADME, Microsome
Outline: (§2)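 Pooled human microsomes (gut or liver) at 0.5 mg protein/mL with 1 mM NADPH, pH 7.4 (P450 pathway). Compound loss followed by LC–MS/MS in duplicate time-course incubations; intrinsic clearance given per mg protein.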

[5] = Bioavailability in mouse; assay type: ADME, organism-based; details: in vivo
[6] = clinical; details: human, in vivo
[7] = Bioavailability in dog; assay type: ADME, organism-based, Canis lupus familiaris; details: in vivo
[8] = Intrinsic clearance in dog gut microsomes in presence of NADPH; assay type: ADME, Canis lupus familiaris, Microsome
Outline: (§3)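 P450 pathway: compound depletion in duplicate time-course incubations of microsomes at 0.5 mg protein/mL with 1 mM NADPH, pH 7.4. Liver microsomes prepared in-house; small intestinal microsomes purchased. Loss measured by LC–MS/MS; CL_int expressed per mg microsomal protein.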

[9] = species on record: Mus musculus; assay: Clearance in mouse; assay type: ADME, organism-based; details: in vivo
[10] = species on record: Canis familiaris; assay: Clearance in dog; assay type: ADME, organism-based, Canis lupus familiaris; details: in vivo
[11] = Intrinsic clearance in rat liver microsomes in presence of UGT; assay type: ADME, Microsome
Outline: (§4)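 UGT pathway: compound loss in duplicate time-course incubations of liver (prepared in-house) or small intestinal microsomes at 0.5 mg protein/mL, with 2 mM UDPGA, alamethicin and 1 mM MgCl₂ at pH 7.1. Detection by LC–MS/MS; CL_int expressed per mg microsomal protein.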

[12] = Intrinsic clearance in mouse gut microsomes in presence of NADPH; assay type: ADME, Microsome; outline: as §3
[13] = species on record: Homo sapiens; assay: Clearance in human; assay type: ADME, organism-based; details: in vivo
[14] = Intrinsic clearance in dog liver microsomes in presence of NADPH; assay type: ADME, Canis lupus familiaris, Microsome; outline: as §3
[15] = Intrinsic clearance in rat liver microsomes in presence of NADPH; assay type: ADME, Microsome; outline: as §3
[16] = Intrinsic clearance in rat gut microsomes in presence of UGT; assay type: ADME, Microsome; outline: as §4
[17] = Bioavailability in rat; assay type: ADME, organism-based; details: in vivo
[18] = Intrinsic clearance in mouse liver microsomes in presence of UGT; assay type: ADME, Microsome; outline: as §4
[19] = Intrinsic clearance in rat gut microsomes in presence of NADPH; assay type: ADME, Microsome; outline: as §3
[20] = Intrinsic clearance in dog gut microsomes in presence of UGT; assay type: ADME, Canis lupus familiaris, Microsome; outline: as §4
[21] = Intrinsic clearance in mouse liver microsomes in presence of NADPH; assay type: ADME, Microsome; outline: as §3
[22] = Intrinsic clearance in human liver microsomes in presence of NADPH; assay type: ADME, Microsome; outline: as §2
[23] = Intrinsic clearance in dog liver microsomes in presence of UGT; assay type: ADME, Canis lupus familiaris, Microsome; outline: as §4
[24] = Intrinsic clearance in mouse gut microsomes in presence of UGT; assay type: ADME, Microsome; outline: as §4

clearance [1]: 58 mL/min/kg | microsomal CLint [2]: 346 µL/min/mg | microsomal CLint [3]: 24 µL/min/mg | microsomal CLint [4]: < 6 µL/min/mg | bioavailability [5]: 10% | bioavailability [6]: 2% | bioavailability [7]: 5% | microsomal CLint [8]: < 6 µL/min/mg | clearance [9]: 108 mL/min/kg | clearance [10]: 40 mL/min/kg | microsomal CLint [11]: 11 µL/min/mg | microsomal CLint [12]: < 6 µL/min/mg | clearance [13]: 21 mL/min/kg | microsomal CLint [14]: 178 µL/min/mg | microsomal CLint [15]: 79 µL/min/mg | microsomal CLint [16]: 5 µL/min/mg | bioavailability [17]: 4% | microsomal CLint [18]: < 6 µL/min/mg | microsomal CLint [19]: < 6 µL/min/mg | microsomal CLint [20]: 22 µL/min/mg | microsomal CLint [21]: 66 µL/min/mg | microsomal CLint [22]: 79 µL/min/mg | microsomal CLint [23]: 26 µL/min/mg | microsomal CLint [24]: 34 µL/min/mg
Compound: O=C(c1ccc(OCCN2CCCCC2)cc1)c1c(-c2ccc(O)cc2)sc2cc(O)ccc12 [RALOXIFENE]
